ChEMBL document CHEMBL1122985, “Synthesis and evaluation of N,N'-bis(arylsulfonyl)hydrazines as antineoplastic agents” (1985)

Legend:
Assay type in all cases: functional
Mus musculus [1] = assay: Percent change in the weight after administering a dose of 100 mg/kg to mice bearing L1210 leukemia
In short: (§1)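 L1210 ascites cells were propagated in CDF₁ mice and 0.1 mL of a suspension at 10⁶ cells/mL in isotonic saline was implanted ip. Compound was given ip once daily for 6 consecutive days starting 24 h after implantation, as a fine suspension in Tween 80/saline (0.5 mL). Groups of five were used, with vehicle controls. The read-out was average body-weight change from onset to end of therapy.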

Mus musculus [2] = assay: Percent change in the weight after administering a dose of 150 mg/kg to mice bearing L1210 leukemia; in short: as §1
Mus musculus [3] = assay: Percent change in the weight after administering a dose of 50 mg/kg to mice bearing L1210 leukemia; in short: as §1
Mus musculus [4] = assay: Average survival time of control mice bearing L1210 leukemia at a dose 50 mg/kg
In short: (§2)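 L1210 ascites cells passaged in CDF1 mice, taken from 7-day donors, spun, diluted 10-fold in isotonic saline and set to 10^6 cells/mL by Coulter count; 0.1 mL given ip. Compound suspended in 2–3 drops 20% aqueous Tween 80 plus isotonic saline, 0.5 mL ip once daily for 6 days from 24 h after implant. Groups of five; vehicle-injected controls. %T/C = treated/control mean survival ×100.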

Mus musculus [5] = assay: Average survival time of treated mice bearing the L1210 leukemia at a dose 100 mg/kg; in short: as §2
Mus musculus [6] = assay: Average survival time of treated mice bearing the L1210 leukemia at a dose 150 mg/kg; in short: as §2
Mus musculus [7] = assay: Average survival time of treated mice bearing the L1210 leukemia at a dose 50 mg/kg; in short: as §2
Mus musculus [8] = assay: Percentage of average survival time of control/treated mice bearing the L1210 leukemia at a dose 100 mg/kg; in short: as §2
Mus musculus [9] = assay: Percentage of average survival time of control/treated mice bearing the L1210 leukemia at a dose 150 mg/kg; in short: as §2
Mus musculus [10] = assay: Percentage of average survival time of control/treated mice bearing the L1210 leukemia at a dose 50 mg/kg; in short: as §2
Mus musculus [11] = assay: Percentage of average survival time of control/treated mice bearing P388 leukemia at a dose 150 mg/kg
Mus musculus [12] = assay: Average survival time of mice bearing L1210 leukemia at a dose 50 mg/kg; in short: as §2
Mus musculus [13] = assay: Percentage of average survival time of control/treated mice bearing sarcoma 180 at a dose 50 mg/kg
Mus musculus [14] = assay: Percentage of average survival time of control/treated mice bearing sarcoma 180 at a dose 100 mg/kg

| SMILES | Average weight change (Mus musculus [1]) [%] | Average weight change (Mus musculus [2]) [%] | Average weight change (Mus musculus [3]) [%] | Survival time (Mus musculus [4]) [days] | Survival time (Mus musculus [5]) [days] | Survival time (Mus musculus [6]) [days] | Survival time (Mus musculus [7]) [days] | T/C (Mus musculus [8]) [%] | T/C (Mus musculus [9]) [%] | T/C (Mus musculus [10]) [%] | T/C (Mus musculus [11]) [%] | Survival time (Mus musculus [12]) [days] | T/C (Mus musculus [13]) [%] | T/C (Mus musculus [14]) [%] |
| --- | --- | --- | --- | --- | --- | --- | --- | --- | --- | --- | --- | --- | --- | --- |
| CN(NC(=O)c1ccccc1)C(=O)c1ccccc1 | -2 | -2 | 2.5 | 9.5 | 9.2 | 9.2 | 9.2 | 97 | 97 | 97 |  |  |  |  |
| CN(NS(=O)(=O)c1ccc(Cl)cc1)S(=O)(=O)c1ccc(Cl)cc1 | 1.3 | 6.9 | 4 | 9.5 |  |  | 11.4 | 124 |  | 120 |  |  |  |  |
| O=S(=O)(NNS(=O)(=O)c1ccccc1)c1ccccc1 | 5.8 | 0.8 | -0.3 | 9.5 | 9.2 | 9.6 | 9.2 | 97 | 101 | 97 |  |  |  |  |
| COc1ccc(S(=O)(=O)NN(C)S(=O)(=O)c2ccc(OC)cc2)cc1 | -1.6 | 4.1 | 1.9 | 9 |  |  |  |  |  |  | 136 |  |  |  |
| CN(NS(=O)(=O)c1ccc2ccccc2c1)S(=O)(=O)c1ccc2ccccc2c1 | -3.3 | 4.1 | 3 | 9 |  | 9 |  |  |  |  |  |  |  |  |
| Cc1ccc(S(=O)(=O)NN(C)S(=O)(=O)c2ccc(C)cc2)cc1 | 0.8 |  | 3.7 | 9.5 |  |  |  |  |  |  |  | 14 | 197 |  |
| CN(NS(=O)(=O)c1ccccc1)S(=O)(=O)c1ccccc1 | -5.2 | -13.5 | -4.8 | 9 |  | 9.4 |  |  |  |  |  |  |  | 203 |
